Measured values as given in PubChem BioAssay AID623895 (Broad Institute, 2012).
Active and inactive are the calls of the source.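 How the source made its calls: active means compounds with an ATP-loss curve whose half-maximal dose stays within twice the top dose, in every run; inconclusive means mixed run calls, weak flat effects or poor fits; inactive means the rest, including opposite-direction effects.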

Experiment: viability loss of SR-BI expressing CHO cells – cell-based, 24 h, ATP luminescence, dry powder, set 6, cytotoxicity control for SR-BI HDL uptake inhibitor project, dose response (AID 623895)
Details: ldlA[mSR-BI] CHO cells viability, ATP luminescence, 24 h; at 35 µM (top of the series)
In short: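 material = ldlA[mSR-BI] cells | dosing = Eight-point compound dose series | incubation = 24 h at 37 °C, read after 10 min | signal = ATP luminescence (Cell Titer Glo) | read-out basis = viability IC50 from dose-response fit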

With C[C@@H]1CN([C@H](C)CO)C(=O)c2cc(NC(=O)Cc3cn(C)c4ccccc34)ccc2O[C@H]1CN(C)Cc1ccc(-c2ccccc2)cc1 the activity change, negative = cytotoxicity was -34.9% (inactive).
For C[C@@H]1CN([C@@H](C)CO)C(=O)Cc2cc(NS(=O)(=O)c3cn(C)cn3)ccc2O[C@@H]1CN(C)Cc1ccc(Cl)c(Cl)c1, the activity change, negative = cytotoxicity was -6.37% (inactive).
With C[C@@H]1CN([C@H](C)CO)C(=O)c2cc(NC(=O)Cc3cn(C)c4ccccc34)ccc2O[C@H]1CN(C)Cc1ccncc1 the activity change, negative = cytotoxicity was -16.9% (inactive).
For C[C@@H]1CN([C@H](C)CO)C(=O)c2cc(NS(=O)(=O)c3ccccc3)ccc2O[C@H]1CN(C)S(=O)(=O)c1ccc(Cl)cc1, the activity change, negative = cytotoxicity was -8.14% (inactive).
For COc1ccc(S(=O)(=O)N(C)C[C@@H]2Oc3ccc(NC(=O)Cc4cn(C)c5ccccc45)cc3C(=O)N([C@H](C)CO)C[C@H]2C)cc1, the activity change, negative = cytotoxicity was -20.3% (inactive).
In the case of C[C@@H]1CN([C@H](C)CO)C(=O)c2cc(NC(=O)Cc3cn(C)c4ccccc34)ccc2O[C@H]1CN(C)Cc1ccc(C(=O)Nc2ccccc2N)cc1, the activity change, negative = cytotoxicity was -12.9% (inactive).
With Cc1noc(C)c1NC(=O)Nc1ccc2c(c1)C(=O)N([C@H](C)CO)C[C@@H](C)[C@H](CN(C)S(=O)(=O)c1ccc(Cl)cc1)O2 the activity change, negative = cytotoxicity was -7.8% (inactive).
With COc1ccc(NC(=O)N(C)C[C@@H]2Oc3ccc(NC(=O)Cc4cn(C)c5ccccc45)cc3C(=O)N([C@H](C)CO)C[C@H]2C)cc1 the activity change, negative = cytotoxicity was 13.1% (inactive).
For O=C1C2C3C=CC(C3)C2C(=O)N1c1cccc(N2C(=O)C3C4C=CC(C4)C3C2=O)n1 (stereo not given), the activity change, negative = cytotoxicity was -8.55% (inactive).
For COc1ccc(NC(=O)Nc2ccc3c(c2)C(=O)N([C@H](C)CO)C[C@@H](C)[C@H](CN(C)S(=O)(=O)c2ccc(Cl)cc2)O3)cc1, the activity change, negative = cytotoxicity was -15.6% (inactive).
In the case of Cc1noc(C)c1S(=O)(=O)Nc1ccc2c(c1)C(=O)N([C@H](C)CO)C[C@@H](C)[C@H](CN(C)S(=O)(=O)c1ccc(Cl)cc1)O2, the activity change, negative = cytotoxicity was -15.6% (inactive).
With C[C@@H]1CN([C@H](C)CO)C(=O)c2cc(NC(=O)C3CCCCC3)ccc2O[C@H]1CN(C)S(=O)(=O)c1ccccc1Cl the activity change, negative = cytotoxicity was -18.6% (inactive).
In the case of C[C@@H]1CN([C@H](C)CO)C(=O)c2cc(NC(=O)C3CCCCC3)ccc2O[C@H]1CN(C)C(=O)c1ccc(Cl)cc1, the activity change, negative = cytotoxicity was -24.6% (inactive).
For C[C@@H]1CN([C@H](C)CO)C(=O)c2cc(NC(=O)Cc3cn(C)c4ccccc34)ccc2O[C@H]1CN(C)S(C)(=O)=O, the activity change, negative = cytotoxicity was -4.79% (inactive).
In the case of C[C@@H]1CN([C@H](C)CO)C(=O)c2cc(NC(=O)Cc3cn(C)c4ccccc34)ccc2O[C@H]1CN(C)C(=O)Nc1ccc2c(c1)OCO2, the activity change, negative = cytotoxicity was 7.49% (inactive).
With Cc1ccccc1-c1ccc2c(c1)O[C@@H](CN(C)C(=O)Nc1ccc(F)cc1)[C@H](C)CN([C@@H](C)CO)S2(=O)=O the activity change, negative = cytotoxicity was -23.7% (inactive).
In the case of C[C@@H]1CN([C@H](C)CO)C(=O)c2cc(NS(C)(=O)=O)ccc2O[C@H]1CN(C)S(=O)(=O)c1ccc(Cl)cc1, the activity change, negative = cytotoxicity was -14.8% (inactive).
With C[C@@H]1CN([C@H](C)CO)C(=O)c2cc(NC(=O)Nc3ccc(C(F)(F)F)cc3)ccc2O[C@H]1CN(C)S(=O)(=O)c1ccc(Cl)cc1 the activity change, negative = cytotoxicity was -31.8% (inactive).
With Cc1ccc(OCc2cc(C(=O)N3CCCC(O)C3)no2)cn1 (stereo not given) the activity change, negative = cytotoxicity was -19.7% (inactive).
In the case of COc1ccc(CN(C)C[C@@H]2Oc3ccc(NC(=O)CCCN(C)C)cc3C(=O)N([C@H](C)CO)C[C@H]2C)cc1, the activity change, negative = cytotoxicity was 12.2% (inactive).
With CNC[C@@H]1Oc2ccc(NC(=O)Cc3cn(C)c4ccccc34)cc2C(=O)N([C@H](C)CO)C[C@H]1C the activity change, negative = cytotoxicity was 14.8% (inactive).
With C[C@@H]1CN([C@H](C)CO)C(=O)c2cc(NC(=O)C3CC3)ccc2O[C@H]1CN(C)S(=O)(=O)c1ccc(Cl)cc1 the activity change, negative = cytotoxicity was -13% (inactive).
With C[C@@H]1CN([C@H](C)CO)C(=O)c2cc(NC(=O)Cc3cn(C)c4ccccc34)ccc2O[C@H]1CN(C)S(=O)(=O)c1ccc(Cl)cc1 the activity change, negative = cytotoxicity was -19.8% (inactive).
With C[C@H](CO)N1C[C@H](C)[C@@H](CN(C)S(=O)(=O)c2ccc(Cl)cc2)Oc2ccc(NC(=O)Cc3cn(C)c4ccccc34)cc2C1=O the activity change, negative = cytotoxicity was -25.3% (inactive).
With C[C@@H]1CN([C@H](C)CO)C(=O)c2cc(N(C)C)ccc2O[C@H]1CN(C)S(=O)(=O)c1ccc(Cl)cc1 the activity change, negative = cytotoxicity was -23.7% (inactive).
For C[C@H]1CN([C@@H](C)CO)C(=O)c2cc(NC(=O)Cc3cn(C)c4ccccc34)ccc2O[C@H]1CN(C)S(=O)(=O)c1ccc(Cl)cc1, the activity change, negative = cytotoxicity was -23.6% (inactive).
For C[C@@H]1CN([C@H](C)CO)C(=O)c2cc(NC(=O)Cc3cn(C)c4ccccc34)ccc2O[C@H]1CN(C)S(=O)(=O)c1cccs1, the activity change, negative = cytotoxicity was -7.16% (inactive).
In the case of C[C@@H]1CN([C@H](C)CO)C(=O)c2cc(NC(=O)Cc3cn(C)c4ccccc34)ccc2O[C@H]1CN(C)S(=O)(=O)c1cn(C)cn1, the activity change, negative = cytotoxicity was -6.33% (inactive).
In the case of C[C@@H]1CN([C@H](C)CO)C(=O)c2cc(NC(=O)Nc3ccccc3)ccc2O[C@H]1CN(C)S(=O)(=O)c1ccc(Cl)cc1, the activity change, negative = cytotoxicity was -34.8% (inactive).
For C[C@@H]1CN([C@H](C)CO)C(=O)c2cc(NS(=O)(=O)c3cn(C)cn3)ccc2O[C@H]1CN(C)S(=O)(=O)c1ccc(Cl)cc1, the activity change, negative = cytotoxicity was 1.24% (inactive).
In the case of COc1ccc(-c2nnn(CC(=O)N(C3CCCCC3)C(C)C(=O)NC3CCCCC3)n2)cc1OC (stereo not given), the activity change, negative = cytotoxicity was -9.26% (inactive).
With C[C@@H]1CN([C@H](C)CO)C(=O)Cc2cc(NC(=O)Cc3cn(C)c4ccccc34)ccc2O[C@H]1CN(C)S(=O)(=O)c1ccc(F)cc1 the activity change, negative = cytotoxicity was -0.321% (inactive).
For C[C@@H]1CN([C@H](C)CN)C(=O)c2cc(NC(=O)Cc3cn(C)c4ccccc34)ccc2O[C@H]1CN(C)S(=O)(=O)c1ccc(Cl)cc1, the activity change, negative = cytotoxicity was -0.334% (inactive).
In the case of Cc1ccccc1-c1ccc2c(c1)O[C@H](CN(C)C(=O)Nc1ccc(F)cc1)[C@H](C)CN([C@H](C)CO)S2(=O)=O, the activity change, negative = cytotoxicity was -28.5% (inactive).
For CO[C@@H]1CN(C)C(=O)c2ccc(NC(=O)C3CC3)cc2OC[C@@H](C)N(Cc2ccncc2)C[C@H]1C, the activity change, negative = cytotoxicity was -2.35% (inactive).
With CC(C)NC(=O)Nc1cccc2c1O[C@@H](CN(C)Cc1ccc(C(F)(F)F)cc1)[C@@H](C)CN([C@@H](C)CO)C2=O the activity change, negative = cytotoxicity was -11.3% (inactive).
With C[C@@H]1CN([C@H](C)CO)C(=O)c2cc(NC(=O)CCCN(C)C)ccc2O[C@H]1CN(C)S(=O)(=O)c1ccc(Cl)cc1 the activity change, negative = cytotoxicity was 15.7% (inactive).
In the case of C[C@@H]1CN([C@@H](C)CO)C(=O)c2cc(NC(=O)Cc3cn(C)c4ccccc34)ccc2O[C@H]1CN(C)S(=O)(=O)c1ccc(Cl)cc1, the activity change, negative = cytotoxicity was -25.3% (inactive).
With C[C@@H]1CN([C@H](C)CO)C(=O)c2cc(NC(=O)Cc3cn(C)c4ccccc34)ccc2O[C@H]1CN(C)C(=O)Nc1cccc2ccccc12 the activity change, negative = cytotoxicity was -4.64% (inactive).
With C[C@H]1CN([C@@H](C)CO)C(=O)c2cc(NC(=O)Cc3cn(C)c4ccccc34)ccc2O[C@@H]1CN(C)S(=O)(=O)c1ccc(Cl)cc1 the activity change, negative = cytotoxicity was -20.1% (inactive).
For COc1cc(OC)cc(C(=O)Nc2nc(-c3ccc4c(c3)CCN4C(=O)CN3CCOCC3)cs2)c1, the activity change, negative = cytotoxicity was 3.74% (inactive).
In the case of C[C@@H]1CN([C@H](C)CO)C(=O)c2cc(NC(=O)c3ccncc3)ccc2O[C@H]1CN(C)S(=O)(=O)c1ccc(Cl)cc1, the activity change, negative = cytotoxicity was 4.97% (inactive).
In the case of Cc1noc(C)c1S(=O)(=O)N(C)C[C@H]1Oc2c(NC(=O)c3nc4ccccc4s3)cccc2C(=O)N([C@H](C)CO)C[C@H]1C, the activity change, negative = cytotoxicity was -8.36% (inactive).
With C[C@@H]1CN([C@H](C)CO)C(=O)c2cc(NC(=O)Cc3cn(C)c4ccccc34)ccc2O[C@H]1CN(C)Cc1ccc(C(=O)O)cc1 the activity change, negative = cytotoxicity was -1% (inactive).
In the case of C[C@@H]1CN([C@H](C)CO[Si](C)(C)C(C)(C)C)C(=O)c2cc(NC(=O)C3CCCCC3)ccc2O[C@H]1CN(C)C(=O)c1ccc(Cl)cc1, the activity change, negative = cytotoxicity was -16.8% (inactive).
For CC(C)NC(=O)Nc1ccc2c(c1)C(=O)N([C@H](C)CO)C[C@@H](C)[C@H](CN(C)S(=O)(=O)c1ccc(Cl)cc1)O2, the activity change, negative = cytotoxicity was 3.09% (inactive).
With COc1ccc2c(c1)CC(C1(O)C(=O)N(C)c3ccccc31)C2=O (stereo not given) the activity change, negative = cytotoxicity was -9.47% (inactive).
For C[C@H](CO)N1C[C@H](C)[C@H](CN(C)S(=O)(=O)c2ccc(Cl)cc2)Oc2ccc(NC(=O)Cc3cn(C)c4ccccc34)cc2C1=O, the activity change, negative = cytotoxicity was -19.8% (inactive).
With C[C@@H]1CN([C@H](C)CO)C(=O)c2cc(NC(=O)Cc3cn(C)c4ccccc34)ccc2O[C@H]1CN(C)C(=O)Nc1ccccc1 the activity change, negative = cytotoxicity was -12.4% (inactive).
In the case of CO[C@H]1CN(C)C(=O)c2ccc(NC(=O)C3CCCC3)cc2OC[C@@H](C)N(C(=O)CC2CC2)C[C@@H]1C, the activity change, negative = cytotoxicity was -11.9% (inactive).
With C[C@@H]1CN([C@H](C)CO)C(=O)c2cc(NC(=O)Cc3cn(C)c4ccccc34)ccc2O[C@H]1CN(C)C(=O)Nc1ccc(F)cc1 the activity change, negative = cytotoxicity was -16.3% (inactive).
In the case of C[C@@H]1CN([C@H](C)CO)C(=O)c2cc(NS(=O)(=O)c3cccs3)ccc2O[C@H]1CN(C)S(=O)(=O)c1ccc(Cl)cc1, the activity change, negative = cytotoxicity was 1.79% (inactive).
With C[C@@H]1CN([C@H](C)CO)C(=O)c2cc(NC(=O)CCCCCC(=O)Nc3ccccc3N)ccc2O[C@H]1CN(C)S(=O)(=O)c1ccc(Cl)cc1 the activity change, negative = cytotoxicity was -0.144% (inactive).
For C[C@@H]1CN([C@H](C)CO)C(=O)c2cc(NC(=O)Cc3cn(C)c4ccccc34)ccc2O[C@H]1CN(C)Cc1ccc2c(c1)OCO2, the activity change, negative = cytotoxicity was -15% (inactive).
With C[C@@H]1CN([C@H](C)CO)C(=O)c2cc(NC(=O)CCC(F)(F)F)ccc2O[C@H]1CN(C)S(=O)(=O)c1ccc(Cl)cc1 the activity change, negative = cytotoxicity was -19.4% (inactive).
